Measurements: ChEMBL document CHEMBL5113407, “Identification and development of a series of disubstituted piperazines for the treatment of Chagas disease” (Eur J Med Chem, 2022)
In brackets after ≈: the same amount, converted by molar mass. Activity calls are given as the source filed them. The rule behind the calls is not given here.

Columns and labels:
Trypanosoma cruzi [1] = experiment: Antitrypanosomal activity against intracellularTrypanosoma cruzi amastigote; type: functional, organism-based
In short: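 Intracellular T. cruzi amastigote assay; potency expressed as pEC50 from at least three independent replicates, SD ≤0.2.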

[2] = Intrinsic clearance in mouse liver microsomes; type: ADME, Microsome
[3] = Kinetic solubility of compound; type: physicochemical; conditions: read-out: Kinetic_solubility
In short: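 Kinetic solubility read by charged aerosol detection (CAD).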

Trypanosoma cruzi [4] = experiment: Antitrypanosomal activity against Trypanosoma cruzi infected in mouse assessed as decrease in parasite level at 50 mg/kg twice daily for 5 days cotreated with 1-ABT; type: functional, organism-based; conditions: time 5.0 day
In short: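 Acute infection mouse model; drug given twice daily for 5 days from day 14 post-infection, with 1-ABT 50 mg/kg given 30 min before each dose. Vehicle controls dosed b.i.d. at 10 mL/kg. Whole-body bioluminescence imaging, dorsal and ventral, quantified as total flux (p/s). Cyclophosphamide 200 mg/kg i.p. on days 28, 32 and 36 post-infection to detect relapse. Blood sampled on days 1 and 5 (n = 3).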

[5] = Inhibition of Trypanosoma cruzi CYP51

Compound	EC50 (Trypanosoma cruzi [1]) [µM]	CLint [2] [mL/min/g]	further results
Cc1ccc(S(=O)(=O)Nc2ccc(CN3CCN(C(=O)c4cc(=O)c5ccccc5n4C)CC3)cc2)cc1	3.98	> 50	solubility kinetic [3]: 29 µM (≈ 15.4 µg/mL)
Cc1ccc(S(=O)(=O)Nc2ccc(CN(C)[C@H]3CCN(C(=O)c4cccc(Cl)c4)C3)cc2)cc1	–	> 50	–
Cc1ccc(S(=O)(=O)Nc2ccc(CN3CCN(C(=O)c4cccc(C#N)c4)CC3)cc2)cc1	0.398	–	–
COc1ccc(S(=O)(=O)Nc2ccc(Cn3cc4c(n3)CN(C(=O)c3cccc(Cl)c3)C4)cc2)cc1	12.6	–	–
Cc1ccc(S(=O)(=O)Nc2ccc(CN(C)[C@@H]3CCN(C(=O)c4cccc(Cl)c4)C3)cc2)cc1	–	> 50	–
Cc1ccc(S(=O)(=O)Nc2ccc(CN3CCN(C(=O)c4cccc(Cl)c4)CC3)cc2)cc1	–	> 50	Activity (Trypanosoma cruzi [4]): Active; pIC50 [5]: 4.7
Cc1ccc(S(=O)(=O)Nc2ccc(CN3CCN(C(=O)Cc4coc5ccccc45)CC3)cc2)cc1	6.31	–	–
